Laboratory results published in ChEMBL document CHEMBL4609998 (Bioorg Med Chem, 2020).
One block for each compound: values may come before it. Calls of active or inactive are those of the source. The calls are words filed in the database; no cut-off is given here.

Assays:
U-87 MG [1] = assay: Antiproliferative activity against human U87 cells assessed as reduction in cell viability at 1 to 30000 nM incubated for 5 days by Prestoblue reagent based assay; format: functional; conditions: U-87MG ATCC
How it was run: (§1)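 Glioma lines in DMEM/10% FBS/2 mM glutamine: U87 at 1 × 10^3 and T98 at 5 × 10^2 cells/well, incubated 48 h, then treated over 1–30,000 nM for 5 d. PrestoBlue viability; EC50 calculated from dose-response curves. Mean ± SEM, 3 independent experiments in triplicate.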

T98 [2] = assay: Antiproliferative activity against human T98 cells assessed as reduction in cell viability at 1 to 30000 nM incubated for 5 days by Prestoblue reagent based assay; format: functional; how it was run: as §1
T98 [3] = assay: Antiproliferative activity against human T98 cells assessed as reduction in cell viability at 1 to 1000 nM incubated for 5 days by Prestoblue reagent based assay; format: functional
How it was run: (§2)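 U87 (1 × 10^3/well) or T98 (5 × 10^2/well) cells, grown in DMEM with 10% FBS and 2 mM glutamine, plated 48 h before dosing at 1–1,000 nM. Viability read with PrestoBlue at day 5; EC50 values taken from dose-response curves. Mean ± SEM, three independent experiments in triplicate.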

U-87 MG [4] = assay: Antiproliferative activity against human U87 cells assessed as reduction in cell viability at 1 to 1000 nM incubated for 5 days by Prestoblue reagent based assay; format: functional; conditions: U-87MG ATCC; how it was run: as §2
T98 [5] = assay: Synergistic antiproliferative activity against human T98 cells assessed as reduction in cell viability at 10 to 1000 nM in presence of GDC0941 incubated for 5 days by Prestoblue reagent based assay; format: functional
T98 [6] = assay: Antiproliferative activity against human T98 cells assessed as reduction in cell viability at 3 to 300 uM incubated for 5 days by Prestoblue reagent based assay; format: functional
How it was run: (§3)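 Library screen: U87 (1 × 10^3/well) and T98 (5 × 10^2/well) cells seeded 48 h ahead, then exposed for 5 d to three concentrations (3, 30 and 300 μM). Viability by PrestoBlue; EC50 derived from the resulting dose-response curves. Means of three independent experiments in triplicate.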

U-87 MG [7] = assay: Synergistic antiproliferative activity against human U87 cells assessed as reduction in cell viability at 10 to 1000 nM in presence of GDC0941 incubated for 5 days by Prestoblue reagent based assay; format: functional; conditions: U-87MG ATCC
U-87 MG [8] = assay: Antiproliferative activity against human U87 cells assessed as reduction in cell viability at 3 to 300 uM incubated for 5 days by Prestoblue reagent based assay; format: functional; conditions: U-87MG ATCC; how it was run: as §3
Homo sapiens = species on record: Homo sapiens; assay: Antiproliferative activity against human G317 cell spheroid assessed as reduction in cell viability incubated for 8 days; format: functional
How it was run: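 G317 patient-derived glioma cells (4 × 10^3) spun into ultra-low attachment round-bottom wells (1000g, 4 °C, 10 min), left 2 days to form spheroids, then exposed to inhibitors at 4 concentrations from 10 nM to 10 μM for 8 days. Imaged on day 10; spheroid area quantified by image analysis. Mean ± SEM of 6 spheroids from two cultures.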

U-87 MG [9] = assay: Antiproliferative activity against human U87 cells assessed as reduction in cell viability incubated for 5 days by Prestoblue reagent based assay; format: functional, U-87MG ATCC; conditions: 120 h; how it was run: as §1
T98 [10] = assay: Antiproliferative activity against human T98 cells assessed as reduction in cell viability incubated for 5 days by Prestoblue reagent based assay; format: functional; conditions: T98, 120 h; how it was run: as §1
T98 [11] = assay: Synergistic antiproliferative activity against human T98 cells assessed as reduction in cell viability at 100 nM in presence of GDC0941 incubated for 5 days by Prestoblue reagent based assay; format: functional

Compound: Nc1ncnc2c1c(-c1cnc3[nH]ccc3c1)nn2CC1CCCC1
- inhibition (U-87 MG [1]): Active
- inhibition (T98 [2]): Active

Compound: Nc1nc2cc(-c3nn(CC4CCCC4)c4ncnc(N)c34)ccc2o1
- inhibition (T98 [3]): Active
- inhibition (U-87 MG [4]): Active
- Activity (T98 [5]): Active
- inhibition (T98 [6]): Active
- Activity (U-87 MG [7]): Active
- inhibition (U-87 MG [8]): Active
- inhibition (Homo sapiens): Dose-dependent effect

Compound: CC(C)n1nc(-c2ccc3oc(N)nc3c2)c2c(N)ncnc21
- inhibition (Homo sapiens): Dose-dependent effect

Compound: CNc1ncc2c(-c3ccc4oc(N)nc4c3)nn(CC3CCCC3)c2n1
- inhibition (U-87 MG [1]): Active
- inhibition (T98 [2]): Active

Compound: CCc1c2c(nc3ccc(O)cc13)-c1cc3c(c(=O)n1C2)COC(=O)[C@]3(O)CC
- inhibition (Homo sapiens): Dose-dependent effect

The next lines start with results.

- EC50 (U-87 MG [9]): 100 to 150 nM
Compound: Nc1nc2cc(-c3nn(C[C@H]4CCCO4)c4ncnc(N)c34)ccc2o1
- EC50 (T98 [10]): 100 to 150 nM
- inhibition (T98 [6]): Active
- inhibition (U-87 MG [8]): Active

- EC50 (U-87 MG [9]): 100 to 150 nM
Compound: Nc1nc2cc(-c3nn(CC4CCCO4)c4ncnc(N)c34)ccc2o1 (stereo unspecified)
- EC50 (T98 [10]): 100 to 150 nM
- inhibition (T98 [6]): Active
- inhibition (U-87 MG [8]): Active

- EC50 (U-87 MG [9]): 100 to 150 nM
Compound: CCOC(Cn1nc(-c2ccc3oc(N)nc3c2)c2c(N)ncnc21)OCC
- inhibition (T98 [3]): Active
- inhibition (U-87 MG [4]): Active
- EC50 (T98 [10]): 100 to 150 nM
- inhibition (T98 [6]): Active
- Activity (T98 [11]): Active
- inhibition (U-87 MG [8]): Active
- inhibition (Homo sapiens): Dose-dependent effect

- EC50 (U-87 MG [9]): 100 to 150 nM
Compound: Nc1nc2cc(-c3nn(CC4OCCO4)c4ncnc(N)c34)ccc2o1
- EC50 (T98 [10]): 100 to 150 nM
- inhibition (T98 [6]): Active
- inhibition (U-87 MG [8]): Active

- EC50 (U-87 MG [9]): 100 to 150 nM
Compound: COC(Cn1nc(-c2ccc3oc(N)nc3c2)c2c(N)ncnc21)OC
- EC50 (T98 [10]): 100 to 150 nM
- inhibition (T98 [6]): Active
- inhibition (U-87 MG [8]): Active

- EC50 (U-87 MG [9]): 100 to 150 nM
Compound: Nc1nc2cc(-c3nn(C[C@@H]4CCCO4)c4ncnc(N)c34)ccc2o1
- EC50 (T98 [10]): 100 to 150 nM
- inhibition (T98 [6]): Active
- inhibition (U-87 MG [8]): Active
